The record followed here is ChEMBL document CHEMBL3272191, “Aporphines. 14 Dopaminergic and antinociceptive activity of aporphine derivatives. Synthesis of 10-hydroxyaporphines and 10-hydroxy-N-n-propylnoraporphine” (1976).

Activity calls are given as the source filed them.

The test system of assay [1] is Rattus norvegicus. The experiment in a line: Central dopaminergic activity in 6-OH-DA-lesioned specific pathogen-free Sprague-Dawley rat assessed as induction of rotational behavior measured as total time at 0.01 mg/kg, ip. The format is functional. To be noted: route intraperitoneal. A digest of the protocol: (§1)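 Drugs were given ip, mostly to one group of four rats, with an extra group of four in some runs. Doses were 3 days or more apart over several months. Read-outs were total turning time (min), peak activity, overall mean activity and total activity, given as means ± SEM.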

The subject of assay [2] is Rattus norvegicus. The experiment in a line: Central dopaminergic activity in 6-OH-DA-lesioned specific pathogen-free Sprague-Dawley rat assessed as induction of rotational behavior measured as total time at 0.025 mg/kg, ip. Format: functional. To be noted: route intraperitoneal. In outline:
as §1

In assay [3] the test system is Rattus norvegicus. The experiment in a line: Central dopaminergic activity in 6-OH-DA-lesioned specific pathogen-free Sprague-Dawley rat assessed as induction of rotational behavior measured as total time at 0.05 mg/kg, ip. To be noted: route intraperitoneal. The format is functional. In outline:
as §1

In assay [4] the test system is Rattus norvegicus. The experiment in a line: Central dopaminergic activity in 6-OH-DA-lesioned specific pathogen-free Sprague-Dawley rat assessed as induction of rotational behavior measured as total time at 0.5 mg/kg, ip. The note with it: route intraperitoneal. The format is functional. In outline: as §1
Assay [5] deals with Rattus norvegicus. The experiment in a line: Central dopaminergic activity in 6-OH-DA-lesioned specific pathogen-free Sprague-Dawley rat assessed as induction of rotational behavior measured as total time at 1 mg/kg, ip. Format: functional. The note with it: route intraperitoneal. A digest of the protocol: as §1
The test system of assay [6] is Rattus norvegicus. The experiment in a line: Central dopaminergic activity in 6-OH-DA-lesioned specific pathogen-free Sprague-Dawley rat assessed as induction of rotational behavior measured as total time at 2 mg/kg, ip. The format is functional. The note with it: route intraperitoneal. In outline: as §1
In assay [7] the test system is Rattus norvegicus. The experiment in a line: Central dopaminergic activity in 6-OH-DA-lesioned ip dosed specific pathogen-free Sprague-Dawley rat assessed as induction of rotational behavior. The format is functional, organism-based. A digest of the protocol: as §1
In assay [8] the test system is Mus musculus. The experiment in a line: Antinociceptive activity in albino CD-1 mouse at 0.1 to 10 mg/kg, ip after 60 mins by tail-flick method. Format: functional, organism-based. In outline:
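Male albino CD-1 mice (18–24 g) were used in groups of ten. Compounds were suspended in 0.5% methylcellulose and given ip. Light was focused on the ventral tail and set for a 2–4 s baseline flick; mice outside that range were excluded. The control was the mean of two readings 30 min apart. Latencies were read every 30 min for 2 h, with a 10 s cutoff. Read-out was %MPE = [(Tr − Tc)/(10 − Tc)] × 100, taken at time of peak effect.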
A general note: Thermal pain tests record how soon the animal reacts.

The test system of assay [9] is Mus musculus. The experiment in a line: Antinociceptive activity in naloxone hydrochloride-pretreated albino CD-1 mouse at 0.1 to 10 mg/kg, ip after 60 mins by tail-flick method. Format: functional, organism-based.
For assay [10], the system named is Rattus norvegicus. The experiment in a line: Central dopaminergic activity in 6-OH-DA-lesioned specific pathogen-free Sprague-Dawley rat assessed as induction of rotational behavior measured as total time at 5 mg/kg, ip. Format: functional. To be noted: route intraperitoneal. In outline:
as §1

Assay [11] deals with Rattus norvegicus. The experiment in a line: Central dopaminergic activity in 6-OH-DA-lesioned specific pathogen-free Sprague-Dawley rat assessed as induction of rotational behavior measured as total time at 15 mg/kg, ip. The note with it: route intraperitoneal. Format: functional. In outline:
(§2)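 Rotational behavior in unilaterally 6-OHDA-lesioned rats, ascending DA pathway. Drug given ip, mostly to one group of four rats, plus a second group of four for some doses. Injections at least 3 days apart over several months. Reported as mean total turning time (min), peak, overall and total activity, means ± SEM.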

The subject of assay [12] is Rattus norvegicus. The experiment in a line: Central dopaminergic activity in 6-OH-DA-lesioned specific pathogen-free Sprague-Dawley rat assessed as induction of rotational behavior measured as total time at 25 mg/kg, ip. Format: functional. To be noted: route intraperitoneal. In outline:
as §2

The subject of assay [13] is Mus musculus. The experiment in a line: Antinociceptive activity in albino CD-1 mouse at 1 to 10 mg/kg, ip up to 2 hrs by tail-flick method. The format is functional, organism-based. A digest of the protocol: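 Male albino CD-1 mice (18–24 g), ten per group, dosed ip as suspension in 0.5% methylcellulose. Radiant light on ventral tail, adjusted for baseline 2–4 sec; animals outside excluded. Two control latencies 30 min apart averaged; post-dose latencies every 30 min over 2 hr, 10-sec cutoff. %MPE = [(Tr − Tc)/(10 − Tc)] × 100, read at peak-effect time.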

For assay [14], the system named is Rattus norvegicus. The experiment in a line: Central dopaminergic activity in 6-OH-DA-lesioned specific pathogen-free Sprague-Dawley rat assessed as induction of rotational behavior measured as total time at 0.25 mg/kg, ip. The format is functional. The note with it: route intraperitoneal. In outline: as §1
Assay [15] has as its system Rattus norvegicus. The experiment in a line: Central dopaminergic activity in 6-OH-DA-lesioned specific pathogen-free Sprague-Dawley rat assessed as induction of rotational behavior measured as total time at 2.5 mg/kg, ip. The note with it: route intraperitoneal. The format is functional. A digest of the protocol:
as §1

Assay [16] has as its system Rattus norvegicus. The experiment in a line: Central dopaminergic activity in 6-OH-DA-lesioned specific pathogen-free Sprague-Dawley rat assessed as induction of rotational behavior measured as total time at 0.1 mg/kg, ip. The format is functional. The note with it: route intraperitoneal. In outline: as §1
For assay [17], the system named is Mus musculus. The experiment in a line: Antinociceptive activity in naloxone hydrochloride-pretreated albino CD-1 mouse at 0.1 to 10 mg/kg, ip after 10 mins by tail-flick method. Format: functional, organism-based.
Assay [18] relates to Rattus norvegicus. The experiment in a line: Central dopaminergic activity in 6-OH-DA-lesioned specific pathogen-free Sprague-Dawley rat assessed as induction of rotational behavior measured as total time at 0.005 mg/kg, ip. The format is functional. The note with it: route intraperitoneal. In outline: as §1
For assay [19], the system named is Mus musculus. The experiment in a line: Antinociceptive activity in albino CD-1 mouse at 0.1 to 10 mg/kg, ip after 10 mins by tail-flick method. Format: functional, organism-based.

`CN1CCc2cccc3c2[C@H]1Cc1ccc(O)c(O)c1-3` [APOMORPHINE]: the Time in the assay with Rattus norvegicus [1] is reported as 33 min; with Rattus norvegicus [2], 55 min; in the assay on Rattus norvegicus [3], 63 min; in the assay with Rattus norvegicus [4], 144 min; in the assay on Rattus norvegicus [5], 153 min; in the assay on Rattus norvegicus [6], 238 min. Moreover, the result with Rattus norvegicus [7] and in the assay with Mus musculus [9] was Active. In the assay on Mus musculus [8], the outcome was inactive.
With `CN1CC[C@]23c4c5ccc(O)c4O[C@H]2[C@@H](O)C=C[C@H]3[C@H]1C5`, the result in the assay with Mus musculus [8] was Active. The outcome in the assay with Mus musculus [9] was inactive.
As to `COc1ccc2c(c1O)-c1cccc3c1[C@@H](C2)N(C)CC3` [APOCIDEINE], the figures for the Time in the assay on Rattus norvegicus [10] and in the assay with Rattus norvegicus [5] were 200 min and 40 min, respectively.
Turning to `N[C@@H](Cc1ccc(O)c(O)c1)C(=O)O` [LEVODOPA], the Time in the assay on Rattus norvegicus [10] is 35 min; with Rattus norvegicus [11], 90 min; with Rattus norvegicus [12] it was 127 min. The result in the assay on Mus musculus [13] was inactive.
On to `CCCN1CCc2cccc3c2C1Cc1ccc(O)cc1-3` (racemic), for which the Time with Rattus norvegicus [4] turned out to be 105 min; in the assay on Rattus norvegicus [5], 177 min; with Rattus norvegicus [14], 0 min; with Rattus norvegicus [15], 174 min. Also, the result in the assay with Rattus norvegicus [7], in the assay with Mus musculus [8] and in the assay on Mus musculus [9] was Active.
On to `CCCN1CCc2cccc3c2C1Cc1cccc(O)c1-3` (racemic), for which the Time in the assay with Rattus norvegicus [1] is on record as 0 min; in the assay on Rattus norvegicus [3], 195 min; in the assay with Rattus norvegicus [5], 725 min; with Rattus norvegicus [14], 580 min; in the assay with Rattus norvegicus [16], 200 min. Further, in the assay with Rattus norvegicus [7], the outcome was Active.
For the compound `CCCN1CCc2cccc3c2[C@H]1Cc1ccc(O)c(O)c1-3` (racemic) [R-N-PROPYLNORAPOMORPHINE], the outcome with Mus musculus [17], with Rattus norvegicus [7] and with Mus musculus [19] was Active. Besides, the Time with Rattus norvegicus [1] was found to be 200 min; with Rattus norvegicus [2] it was 185 min; with Rattus norvegicus [3], 305 min; in the assay with Rattus norvegicus [16], 360 min; in the assay with Rattus norvegicus [18], 205 min.
